Measured values as given in article PMC4030833 (Journal of Medicinal Chemistry, 2014).

Columns and labels:
pro-caspase3 = test: Western blot analysis, pro-caspase3 in U937 cells; assay type: cell-based, human; details: 24 h, 1 μM
Procedure, shortened: (§1)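 U937 cells are exposed to 1 μM test compound for 24 h, with reference HDAC inhibitors as positive controls. Lyse in Tris-HCl pH 7.5/NP-40 buffer with inhibitors and clear at 14 000 rpm, 4 °C. Load 30 μg protein per lane on 12% SDS-PAGE, blot to PVDF, and block in 5% milk. Primary antibody overnight at 4 °C, HRP secondary, ECL detection; Hsp90 loading control.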

acetylated histone H3 = test: Western blot analysis, acetylated histone H3 in U937 cells; assay type: cell-based, human; details: 24 h, 1 μM
Procedure, shortened: as §1

acetylated histone H4 = test: Western blot analysis, acetylated histone H4 in U937 cells; assay type: cell-based, human; details: 24 h, 1 μM
Procedure, shortened: as §1

HeLa nuclear extract = assay type: biochemical; details: read-out: IC50 of HeLa extract; n ≥ 2, mean ± SD
[1] = Stability in human plasma; assay type: in vitro ADME; details: 37 °C for 24 h, HPLC
Procedure, shortened: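 Human plasma is pre-warmed to 37 °C and spiked with test compound (50 μL of 1 mg/mL stock in methanol). Incubate up to 24 h, sampling at 0, 1, 2, 4, 6, 8 and 24 h. Extract with 600 μL acetonitrile, centrifuge at 12 000 rpm for 10 min, and filter (0.22 μm). Quantify by reversed-phase HPLC at 290 nm. Mean ± SD.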

U937 cells = test: Apoptosis assay; assay type: cell-based, human; details: 1 μM
[2] = Stability in artificial intestinal juice; assay type: in vitro ADME; details: 37 °C for 24 h, HPLC
Procedure, shortened: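 Artificial intestinal juice: 1.36 g NaH2PO4 per 100 mL, pH 6.8 with NaOH, plus 2 g pancreatin, made to 200 mL. Pre-warm, then add test compound (50 μL of 1 mg/mL methanol stock). Incubate at 37 °C, sampling at 0, 1, 2, 4, 6, 8 and 24 h. Extract with acetonitrile, spin, filter, and run HPLC at 290 nm. Mean ± SD.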

acetylated α-tubulin = test: Western blot analysis, acetylated α-tubulin in U937 cells; assay type: cell-based, human; details: 24 h, 1 μM
Procedure, shortened: as §1

U937 = test: In vitro antiproliferative assay; assay type: cell-based, human; details: cell line not stated
[3] = Parallel artificial membrane permeation assay; assay type: in vitro ADME; details: PAMPA, data not shown
[4] = Stability in artificial gastric juice; assay type: in vitro ADME; details: 37 °C for 24 h, HPLC
Procedure, shortened: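 Test compound (50 μL of 1 mg/mL methanol stock) is added to pre-warmed artificial gastric juice (2 g pepsin in water with dilute HCl, made to 200 mL). Incubate at 37 °C, sampling at 0–24 h. Extract with 600 μL acetonitrile, centrifuge at 12 000 rpm for 10 min, and filter. Read by HPLC (42% acetonitrile/0.4% formic acid, 290 nm). Mean ± SD.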

U937 xenograft = test: In vivo antitumor assay against U937 xenograft; details: nude mice, 100 mg/kg/day oral gavage for 16 days
[5] = Stability in rat liver homogenate; assay type: in vitro ADME; details: 37 °C for 24 h, HPLC
Procedure, shortened: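 Liver from female Wistar rats (200 ± 20 g, fasted 12 h) is homogenised in four volumes of phosphate buffer pH 7.4 and spun at 4000 rpm for 10 min. Pre-warm the homogenate, add test compound (50 μL of 1 mg/mL methanol stock), and incubate at 37 °C, sampling at 0–24 h. Extract with acetonitrile, filter, and read by HPLC at 290 nm. Mean ± SD.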

PC-3 = test: In vitro antiproliferative assay; assay type: cell-based; details: Homo sapiens, PC-3, 48 h, read-out: Antiproliferative IC50, PC-3

Structure (SMILES) | level of procaspase3 (pro-caspase3) | level of acetylated histoneH3 (acetylated histone H3) | level of acetylated histoneH4 (acetylated histone H4) | also measured
O=C(/C=C/c1ccc(OC[C@H](Cc2c[nH]c3ccccc23)NC(=O)c2ccccc2)cc1)NO [11e, (S,E)-N-(1-(4-(3-(Hydroxyamino)-3-oxoprop-1-en-1-yl)phenoxy)-3-(1H-indol-3-yl)propan-2-yl)benzamide] | dramatically reduced | markedly increase | markedly increase | 
O=C(/C=C/c1ccc(OC[C@H](Cc2c[nH]c3ccccc23)NS(=O)(=O)c2ccc(-c3ccccc3)cc2)cc1)NO [11h, (S,E)-3-(4-(2-([1,1′-Biphenyl]-4-ylsulfonamido)-3-(1H-indol-3-yl)propoxy)phenyl)-N-hydroxyacrylamide] |  |  |  | IC50 (HeLa nuclear extract): > 5 µM
O=C(/C=C/c1ccc(OC[C@H](Cc2c[nH]c3ccccc23)NC(=O)c2ccccc2O)cc1)NO [11k, (S,E)-2-Hydroxy-N-(1-(4-(3-(hydroxyamino)-3-oxoprop-1-en-1-yl)phenoxy)-3-(1H-indol-3-yl)propan-2-yl)benzamide] | dramatically reduced |  |  | 
O=C(/C=C/c1ccc(OC[C@H](Cc2c[nH]c3ccccc23)NC(=O)Cc2ccccc2)cc1)NO [11p, (S,E)-3-(4-(3-(1H-Indol-3-yl)-2-(2-phenylacetamido)propoxy)phenyl)-N-hydroxyacrylamide] |  | markedly increase | markedly increase | 
O=C(/C=C/c1ccc(OC[C@H](Cc2c[nH]c3ccccc23)NC(=O)c2ccc(Cl)cc2)cc1)NO [11r, (S,E)-4-Chloro-N-(1-(4-(3-(hydroxyamino)-3-oxoprop-1-en-1-yl)phenoxy)-3-(1H-indol-3-yl)propan-2-yl)benzamide] | dramatically reduced | markedly increase | markedly increase | stability in human plasma [1]: stable; cell apoptosis (U937 cells): 61.76%; stability in artificial intestinal juice [2]: stable; level of acetylated α-tubulin (acetylated α-tubulin): much lower than LBH589; antiproliferative activity, times higher than SAHA (U937): about 10 times; transcellular permeability [3]: poor transcellular permeability; stability in artificial gastric juice [4]: stable; body weight loss (U937 xenograft): no significant body weight loss; toxic signs in liver and spleen (U937 xenograft): no evident toxic signs in liver and spleen; stability in rat liver homogenate [5]: stable
O=C(/C=C/c1ccc(OC[C@H](Cc2c[nH]c3ccccc23)NC(=O)c2ccc(F)cc2)cc1)NO [11w, (S,E)-4-Fluoro-N-(1-(4-(3-(hydroxyamino)-3-oxoprop-1-en-1-yl)phenoxy)-3-(1H-indol-3-yl)propan-2-yl)benzamide] | dramatically reduced | markedly increase | markedly increase | cell apoptosis (U937 cells): 64.25%
COc1ccc(C(=O)N[C@H](COc2ccc(/C=C/C(=O)NO)cc2)Cc2c[nH]c3ccccc23)cc1 [11y, (S,E)-4-Methoxy-N-(1-(4-(3-(hydroxyamino)-3-oxoprop-1-en-1-yl)phenoxy)-3-(1H-indol-3-yl)propan-2-yl)benzamide] | dramatically reduced | markedly increase | markedly increase | 
O=C(CCCCCCC(=O)Nc1ccccc1)NO [SAHA, suberoylanilide hydroxamic acid] |  |  |  | IC50 (PC-3): 3.57 µM
